Data taken from PubChem BioAssay.
Inconclusive results are not listed.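 The calls were made as follows, unless noted: active = cell viability at or below a set limit in both duplicate runs, the limit being the all-compound median minus 4 SD (cut at about 23% in these data, passing the limit was not always enough); inconclusive = no clear call, values can overlap the other calls; inactive = the rest.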

Key:
[1] = OD615 S. cerevisiae growth inhibition, permissive medium, pilot counter-assay, permissive growth control for S. cerevisiae lifespan shortening project (AID 705;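 active = growth inhibition above 25% in both replicates, a cutoff set 3 SD above the mean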); conditions: OD615, 24 h, at 10 µM, hits give high values
Outline: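 System: Engineered DeaD yeast | Buffer or medium: SC raffinose/galactose permissive medium | Incubation: Cells pre-grown 4 h, then 24 h compound exposure, 30 °C humidified | Measured by: Absorbance (optical density) at 615 nm | Read-out: Reduction in yeast growth (OD615)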

[2] = Restrictive medium S. cerevisiae growth inhibition, OD615, pilot screen of yeast lifespan reduction project, restrictive growth control (AID 706;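 active = growth inhibition above a set limit, 3 SD over mean compound inhibition, in both replicates, cut at about 43% in these data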;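 also: modified DeaD lifespan yeast strain shifted to restrictive glucose medium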); conditions: OD615, 48 h, at 10 µM, hits give high values
Outline: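 Material: modified S. cerevisiae; Medium: glucose-based CSMM-D restrictive medium; Compound dosing: one concentration, 10 µM final, 0.25% DMSO; Incubation: 48 h compound exposure at 30 °C; Measured by: OD615.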

[3] = viability gain of MRP-1-high H69AR cells under doxorubicin, pilot screen, MRP-1 activator project, CellTiter-Glo, duplicate (AID 807;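 active = viability increase at or above a cutoff of the median across tested compounds plus 3 SD, cut at about 8.5% in these data, passing the limit was not always enough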;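 also: compound pretreatment 18-22 h then 72 h combined with doxorubicin; 0% = doxorubicin alone and 100% = vehicle without doxorubicin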); conditions: H69AR viability with doxorubicin, CellTiter-Glo luminescence; at 10 µM; hits give high values
[4] = growth suppression of beta-catenin knockout HCT116, pilot screen, human colon tumor cells (AID 823); conditions: CellTiter-Glo, 60 h, at 10 µM, hits give low values;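 also: 0% = wells killed by 20 µM Hyamine and 100% = untreated DMSO cell wells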
[5] = growth suppression of PTEN-deleted HCT116, pilot screen, cell-based, HCT116 clonal line, CellTiter-Glo (AID 824;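 active = viability at or below 27.92% in each of two runs, the all-compound median minus 4 SD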;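 also: 0% = 20 µM Hyamine control and 100% = vehicle cell control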); conditions: 60 h, at 10 µM, hits give low values
[6] = inhibitors of the yeast RAM network, pilot screen, dse1pr::URA3 reporter, 5-FOA selection (AID 869;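 active = inhibition over a set limit, the all-compound mean plus 3 SD, in both replicate runs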;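 also: 0% = DMSO wells with no growth and 100% = 10 µM 1-NA-PP1 with full growth; RAM network block rescues cells from 5-FOA so hits raise OD615 growth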); conditions: S. cerevisiae dse1pr::URA3 5-FOA growth, OD615, 2 d, at 10 µM, hits give high values
[7] = RAM signaling pathway blockade in yeast – S. cerevisiae, Pdr1DBD-CYC8 efflux-inhibited sensitized strain, primary screen (AID 1298;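 active = RAM network inhibition above 8.4% in each of two replicates, 3 SD over the compound average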;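 also: 0% = DMSO untreated cells without growth and 100% = 10 µM 1-NA-PP1 full growth; higher means more yeast growth rescued from 5-FOA killing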); conditions: S. cerevisiae cbk1-as DSE1-URA3 strain, 5-FOA growth OD615, 2 d; at 50 µM; hits give high values

O=C1CCCC2=C1C(c1cccnc1)Nc1ccccc1N2 (centres undefined)
inactive: growth inhibition [1] -12.3% | growth inhibition [2] -2.74% | viability increase [3] -1.06% | viability [4] 90.8% | viability [5] 99.2% | inhibition [6] 1.61% | RAM network inhibition [7] 4.54%

Cc1cc(OCC(=O)OC(C)(C)C)c2c3c(c(=O)oc2c1)CCC3
inactive: growth inhibition [1] -8.29% | growth inhibition [2] -17% | viability increase [3] -2.71% | viability [4] 88.2% | viability [5] 85.6% | inhibition [6] 2.17% | RAM network inhibition [7] 5.46%

Cn1c(O)c(C=Nc2ccc(Cl)cc2)c(=O)n(C)c1=O
inactive: growth inhibition [1] -7.12% | growth inhibition [2] -0.49% | viability increase [3] -0.57% | viability [4] 96.2% | viability [5] 93.7% | inhibition [6] 0.685% | RAM network inhibition [7] 4.04%

O=C(CN1CC(c2ccccc2)CC1=O)Nc1cccc(F)c1 (centres undefined)
inactive: growth inhibition [1] -10.1% | growth inhibition [2] -5.42% | viability increase [3] -4.37% | viability [4] 98.3% | viability [5] 96.5% | inhibition [6] 1.39% | RAM network inhibition [7] 4.67%

NC(=O)CN1CC(c2ccccc2)CC1=O (centres undefined)
inactive: growth inhibition [1] -5.56% | growth inhibition [2] -19.9% | viability increase [3] -0.3% | viability [4] 105% | viability [5] 98% | inhibition [6] 0.295% | RAM network inhibition [7] 4.63%

Cc1ccc(-n2nc(C)c3c2NC(=O)CSC3c2ccc3c(c2)OCO3)cc1 (centres undefined)
inactive: growth inhibition [1] -3.05% | growth inhibition [2] 2.3% | viability increase [3] 0.35% | viability [4] 89.9% | viability [5] 96.3% | inhibition [6] 0.385% | RAM network inhibition [7] 1.16%

Nc1ccc(S(=O)(=O)N2CC3CC(C2)c2cccc(=O)n2C3)cc1 (centres undefined)
inactive: growth inhibition [1] 1.94% | growth inhibition [2] 1.35% | viability increase [3] 0.35% | viability [4] 101% | viability [5] 100% | inhibition [6] 0.13% | RAM network inhibition [7] 0.37%

COc1cccc(OCC(=O)N2CCN(C)CC2)c1
inactive: growth inhibition [1] 5.64% | growth inhibition [2] 11.5% | viability increase [3] 0.31% | viability [4] 99.8% | viability [5] 102% | inhibition [6] 0.505% | RAM network inhibition [7] 0.31%

CC12CN3CC(C)(CN(C1)P3(=O)Oc1ccccc1)C2=O (centres undefined)
inactive: growth inhibition [1] -3.04% | growth inhibition [2] -8.29% | viability increase [3] -0.06% | viability [4] 101% | viability [5] 97.9% | inhibition [6] 2.22% | RAM network inhibition [7] 3.62%

CCOc1ccc(-n2c(CC)nc3ccccc3c2=O)cc1
inactive: growth inhibition [1] -2.47% | growth inhibition [2] -8.86% | viability increase [3] -1.18% | viability [4] 88% | viability [5] 89.8% | inhibition [6] 1.81% | RAM network inhibition [7] 3.89%

CCOc1ccc(-n2c(O)c(C=Nc3ccc(N4CCOCC4)cc3)c(=O)[nH]c2=O)cc1
inactive: growth inhibition [1] -8.12% | growth inhibition [2] -10.6% | viability increase [3] -3.19% | viability [4] 97.8% | viability [5] 103% | inhibition [6] 0.445% | RAM network inhibition [7] 5.35%

Cc1ccc2c(c1)C1CN(C)CCC1N2C(=O)c1ccco1 (centres undefined)
inactive: growth inhibition [1] -2.01% | growth inhibition [2] -12.5% | viability increase [3] -3.67% | viability [4] 85.4% | viability [5] 91.9% | inhibition [6] 1.32% | RAM network inhibition [7] 2.85%

COc1cc(CC2C(=O)N(C)C(=O)N(C)C2=O)ccc1OCc1ccccc1
inactive: growth inhibition [1] -12.6% | growth inhibition [2] -5.52% | viability increase [3] 0.67% | viability [4] 96.9% | viability [5] 95.8% | inhibition [6] 0.87% | RAM network inhibition [7] 5.72%

Cc1ccc2cccc(OC(=O)N(C)c3ccccc3)c2n1
inactive: growth inhibition [1] -4.06% | growth inhibition [2] -4.96% | viability increase [3] -0.64% | viability [4] 95.5% | viability [5] 87.5% | inhibition [6] 1.67% | RAM network inhibition [7] 1.8%

CCCCCP(=O)(O)c1ccccc1
inactive: growth inhibition [1] -5.12% | growth inhibition [2] -13.1% | viability increase [3] -1.16% | viability [4] 95.2% | viability [5] 103% | inhibition [6] 0.735% | RAM network inhibition [7] 2.16%

C=C(C)c1cccc(C(C)(C)NC(=O)NC2CN3CCC2CC3)c1 (centres undefined)
inactive: growth inhibition [1] -5.2% | growth inhibition [2] 2.09% | viability increase [3] -1.24% | viability [4] 94.4% | viability [5] 93.9% | inhibition [6] -0.575% | RAM network inhibition [7] 0.82%

O=C(CN1CC(c2ccccc2)CC1=O)Nc1ccc(F)cc1 (centres undefined)
inactive: growth inhibition [1] -15.6% | growth inhibition [2] -4.88% | viability increase [3] -3.89% | viability [4] 101% | viability [5] 99.2% | inhibition [6] -0.44% | RAM network inhibition [7] 0.85%
